Compounds with a hit are over-represented: about 1.8% of the library has one in this group of screens.
LYP act = increases human PTPN22 phosphatase activity | Q9Y2R2 | recombinant LYP, DiFMUP fluorescence; 0 = plate median, 100 = signal doubled | activation, % at 2 µM | hit rate 0.11% among 96,000 | AID 697;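 active = activation at 2 µM above a set limit, the mean plus 5 SD, cut at about 37% in these data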
PTPN22 inh 2 = blocks human PTPN22 phosphatase activity. AID 640. recombinant LYP catalytic domain, DiFMUP fluorescence. hit rate 0.21% among 96,000. inhibition, % at 2 µM;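 active = inhibition at 2 µM at or above a set limit, the screen mean plus 3 SD, cut at about 24% in these data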
HIV Rev-RRE inh = inhibitors of HIV-1 Rev-RRE RNA interaction; Rev peptide-RRE RNA binding, FRET; hit rate 0.79% among 97,000; inhibition, % at 8 µM; P05866;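 active = inhibition above the screen-wide mean plus 3 SD, cut at about 35% in these data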
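Assay system: labelled RRE RNA duplex and labelled Rev peptide / Medium: HEPES pH 7.5 salt buffer with EDTA / Reagent: labelled Rev peptide / Schedule: 5 + 15 min at 25 °C / Signal: FRET, excitation 480 nm, emission 540 nm donor and 671 nm acceptor / Benchmarks: DMSO and neomycin B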
FAK blocker = blocks human focal adhesion kinase activity; Q05397; biochemical FAK kinase activity assay; inhibition, %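 (tested at 7 µM)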; hit rate 0.84% among 97,000
Target sequence (Q05397 whole entry, looked up): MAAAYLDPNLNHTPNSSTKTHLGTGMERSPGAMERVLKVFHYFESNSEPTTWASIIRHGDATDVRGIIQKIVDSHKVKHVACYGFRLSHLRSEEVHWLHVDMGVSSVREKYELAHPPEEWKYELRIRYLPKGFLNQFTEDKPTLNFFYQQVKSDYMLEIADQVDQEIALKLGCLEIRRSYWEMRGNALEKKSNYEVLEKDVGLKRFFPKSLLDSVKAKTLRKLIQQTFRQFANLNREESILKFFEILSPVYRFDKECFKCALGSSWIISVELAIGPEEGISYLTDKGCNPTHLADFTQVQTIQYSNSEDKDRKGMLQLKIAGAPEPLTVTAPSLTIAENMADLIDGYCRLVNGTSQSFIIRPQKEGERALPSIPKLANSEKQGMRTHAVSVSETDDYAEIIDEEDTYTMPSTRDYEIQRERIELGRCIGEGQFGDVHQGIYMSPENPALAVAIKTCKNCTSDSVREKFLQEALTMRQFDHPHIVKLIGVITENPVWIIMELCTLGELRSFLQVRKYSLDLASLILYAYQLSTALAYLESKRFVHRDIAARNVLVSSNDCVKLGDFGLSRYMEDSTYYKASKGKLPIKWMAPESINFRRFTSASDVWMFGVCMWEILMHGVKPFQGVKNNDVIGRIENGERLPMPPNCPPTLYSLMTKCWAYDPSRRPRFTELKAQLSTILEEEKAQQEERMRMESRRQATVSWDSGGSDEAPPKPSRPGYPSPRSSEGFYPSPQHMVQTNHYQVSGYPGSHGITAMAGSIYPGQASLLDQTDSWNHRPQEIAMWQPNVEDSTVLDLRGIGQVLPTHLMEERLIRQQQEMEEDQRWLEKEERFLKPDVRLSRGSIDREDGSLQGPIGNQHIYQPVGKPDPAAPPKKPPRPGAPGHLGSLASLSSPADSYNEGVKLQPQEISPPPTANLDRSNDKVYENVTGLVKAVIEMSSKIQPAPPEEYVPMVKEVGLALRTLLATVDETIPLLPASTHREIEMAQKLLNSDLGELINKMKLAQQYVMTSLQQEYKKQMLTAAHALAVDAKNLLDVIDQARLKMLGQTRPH
FAK inh conf = confirmation of human focal adhesion kinase (FAK) inhibitors. shares compounds with FAK blocker. FAK kinase biochemical inhibition assay. inhibition, % at 7 µM. hit rate 28% among 750. AID 794
Large screens that a line does not name were inactive (follow-up assays come after a bar, where shown); [ ] = dose if it differs, or a comment. Cut-off read from the data, not from the text of the source, unless noted: active = inhibition above about 19%; inactive = the rest.

CCc1ccc(/C=C2\CN(CC)Cc3c2nc2ccccc2c3C(=O)O)cc1	HIV Rev-RRE inh 40, FAK blocker 51 | FAK inh conf inactive
CC(=O)N1CCN(c2ccc(Nc3ncnc4c3oc3ccccc34)cc2)CC1	FAK blocker 24 | FAK inh conf inactive
O=C(N1CCOCC1)N1c2ccccc2Sc2ccccc21	FAK blocker 40 | FAK inh conf inactive
Cc1cccc(N2CSC3=C(C#N)C(c4ccc(C)o4)CC(=O)N3C2)c1 (centres undefined)	FAK blocker 24 | FAK inh conf inactive
CCCCc1ccc(/C=C2\C(=O)c3ccccc3C(O)=C2C(=O)OCC)cc1	none
O=c1cc(-c2ccco2)oc2c1ccc1ccccc12	FAK blocker 26 | FAK inh conf 22
O=S(=O)(NCc1ccccc1)c1cccs1	none
CCOC(=O)c1cnc2ccc(OC)cc2c1Nc1ccc2c(c1)OCCO2	FAK blocker 24 | FAK inh conf inactive
N#CC1=C(N)C(C#N)(C#N)C(c2cccnc2)C2CCCC=C12 (centres undefined)	none
O=C(c1ccc2nc(-c3ccco3)c(-c3ccco3)nc2c1)N1CCN(c2ncccn2)CC1	FAK blocker 55 | FAK inh conf inactive
O=C(N/N=C/c1ccc(O)c(O)c1)c1ccc(CSc2cccc3cccnc23)cc1	none
OCCNc1nc(SCc2ccccc2)nc2sc3c(c12)CCC3	none
O=C1C=C(Nc2ccccc2O)c2ccccc2C1=O	FAK blocker 23 | FAK inh conf inactive
O=C(NCc1ccccc1)c1ccc2nc(-c3ccco3)c(-c3ccco3)nc2c1	FAK blocker 45 | FAK inh conf inactive
CSc1nc2ccc3nc(NC(=O)c4cccs4)sc3c2s1	FAK blocker 40 | FAK inh conf 26
O=C(NCc1ccccc1C(F)(F)F)C1CC(c2ccccc2[N+](=O)[O-])=NO1 (centres undefined)	none
CCOC(=O)c1[nH]c(C)c(C(=O)C(C)C)c1C	none
CCN(CC)C(=O)CSc1nnc(CNc2ccc(F)cc2)n1-c1ccccc1	none
CCc1c(C)sc(NC(=O)C2CC2c2ccccc2)c1C(N)=O (centres undefined)	FAK blocker 35 | FAK inh conf inactive
COC(=O)CSc1nc(C(C)C)nc2ccccc12	FAK blocker 40 | FAK inh conf 23
COc1ccccc1N(CC(=O)NCC1CCCO1)C(=O)CCC(=O)Nc1nccs1 (centres undefined)	none
CCc1ccc(NC(=O)C(=O)NCCN2CCN(C(=O)c3ccco3)CC2)cc1	none
O=C(Nc1ccccc1)c1ccc2nc(-c3ccco3)c(-c3ccco3)nc2c1	FAK blocker 21 | FAK inh conf inactive
N#Cc1cc2ccc(N3CCOCC3)cc2cc1C#N	FAK blocker 23 | FAK inh conf inactive
C=C(C)C1Cc2c(C)nn(-c3cc(C)c4ccccc4n3)c2C1 (centres undefined)	none
CC(C)(C)c1nc2ccccc2c2nnc(SCC(=O)Nc3nc4ccccc4s3)n12	FAK blocker 23 | FAK inh conf inactive
O=C(CSc1nnc(-c2ccc(Cl)s2)o1)N1CCc2ccccc21	none
COCCNC(=O)C(OC(=O)c1cc2oc(C)cc2n1C)C(C)C (centres undefined)	none
COc1cccc(Nc2ncnc3nc[nH]c23)c1	FAK blocker 23 | FAK inh conf inactive
CCOC(=O)CSc1nc(C(C)C)nc2ccccc12	FAK blocker 37 | FAK inh conf 24
O=C(Nc1ccncc1)C1CC1c1ccccc1 (centres undefined)	none
CCOC(=O)c1cccc2c1-c1ccccc1/C2=N/O	FAK blocker 49 | FAK inh conf 26
COc1ccc(Cl)cc1NC(=O)C12CCC(C)(C(=O)O1)C2(C)C (centres undefined)	none
O=C(Cn1c2ccccc2c(=O)c2ccccc21)N/N=C/c1cc([N+](=O)[O-])ccc1N1CCCCCC1	PTPN22 inh 2 28, FAK blocker 69 | FAK inh conf 80
CCOC(=O)Cc1csc(NC(=O)Cc2cccs2)n1	FAK blocker 19 | FAK inh conf inactive
CN(C)c1ccc(/C=C(/NC(=O)c2ccccc2)C(=O)N/N=C/c2ccc([N+](=O)[O-])c(O)c2)cc1	FAK blocker 20 | FAK inh conf inactive
CCn1c(SCC(=O)NCc2ccco2)nnc1-c1c[nH]c2ccccc12	none
O=C(OCCN=C1NS(=O)(=O)c2ccccc21)c1cccnc1	FAK blocker 51 | FAK inh conf 28
CCC(=O)Nc1ccc(S(=O)(=O)Nc2cc(C)on2)cc1	FAK blocker 34 | FAK inh conf inactive
O=Cc1ccc(N2CCCCCC2)cc1	none
CCc1cccc(NC(=O)Cn2c(=O)oc3cc(S(=O)(=O)N4CCOCC4)ccc32)c1	none
CCCOc1ccc(N)cc1N	HIV Rev-RRE inh 101[fluorescence artefact?], FAK blocker 22 | FAK inh conf inactive
CCOC(=O)c1ccc2ncc(C(=O)OCC)c(NCc3ccco3)c2c1	FAK blocker 23 | FAK inh conf inactive
OCCCc1nc2n(n1)C(c1ccccc1)C=C(c1ccccc1)N2 (centres undefined)	none
COc1ccc(CCNC(=O)CN(C2CCCCC2)S(C)(=O)=O)cc1OC	FAK blocker 20 | FAK inh conf inactive
COC(=O)C1=C(C)Nc2c(c(=O)n(C)c(=O)n2C)C1c1cccs1 (centres undefined)	FAK blocker 19 | FAK inh conf inactive
Cc1ccc(Nc2ncnc3nc[nH]c23)cc1Cl	FAK blocker 31 | FAK inh conf inactive
COC(=O)c1cccc(COC(=O)c2ccc(CS(=O)(=O)c3ccc(C)cc3)cc2)c1	none
CC(Sc1nc(-c2ccccc2)nc2c1COC(C)(C)C2)C(=O)N1CCOCC1 (centres undefined)	none
NC(=O)c1ccsc1NC(=O)COC(=O)C1CCCN1C(=O)c1cccs1 (centres undefined)	none
O=C(COc1ccc(/C=N/NC(=O)c2cc3ccccc3o2)cc1Cl)Nc1ccccc1	FAK blocker 40 | FAK inh conf 36
Cc1cc2oc(=O)cc(CN3CCc4ccccc43)c2cc1Cl	none
CN1c2ccccc2C(C)(C)C12C=Nc1c(cc(N3CCOCC3)c3ccccc13)O2 (centres undefined)	FAK blocker 40 | FAK inh conf inactive
O=C(NCc1ccccc1)c1cccc(COc2ccccc2Cl)c1	none
O=C1Nc2ccc(NS(=O)(=O)c3cccs3)c3cccc1c23	FAK blocker 42 | FAK inh conf 19
Cc1ccc(C)n1Cc1ccc(C(=O)O)cc1	FAK blocker 78 | FAK inh conf inactive
O=C(NNC(=O)c1cc2cc3ccccc3nc2s1)c1cccc(C(F)(F)F)c1	FAK blocker 25 | FAK inh conf inactive
COc1ccc(-c2[nH]ncc2/C=N\NS(=O)(=O)c2ccccc2)cc1OC	FAK blocker 22 | FAK inh conf inactive
Cc1oc(-c2ccccc2)cc1C(=O)Nc1cccc(C(=O)O)c1	none
CC(=O)Oc1ccc(-c2csc(Nc3cccnc3)n2)cc1	FAK blocker 20 | FAK inh conf inactive
CCOC(=O)CSc1nc(C2CC2)nc2ccccc12	FAK blocker 67 | FAK inh conf 65
COc1cc(OC)cc(-c2cc3nc(C)cc(N4CCN(C(=O)c5ccco5)CC4)n3n2)c1	none
COc1ccc(-c2csc(Nc3cccnc3)n2)cc1OC	none
Cc1ccc(-n2cnc3cc(NCc4cccs4)ccc32)cc1	none
Cc1ccc(C)c(NC(=O)c2ccc[n+](Cc3ccc([N+](=O)[O-])cc3)c2)c1	none

High-throughput results (PubChem)
